Test results reported in ChEMBL document CHEMBL3421560, “Search for factors affecting antibacterial activity and toxicity of 1,2,4-triazole-ciprofloxacin hybrids” (Eur J Med Chem, 2015).
pEC50: −log10 of the molar value. Converted amounts (≈) assume the structure as drawn.

What was measured:
Bacillus subtilis = assay: Antimicrobial activity against Bacillus subtilis […] after 18 hrs by broth microdilution method; type: functional
Proteus mirabilis = assay: Antimicrobial activity against Proteus mirabilis ATCC 12453 after 18 hrs by broth microdilution method; type: functional; details: ATCC 12453, 18 h
Staphylococcus aureus [1] = assay: Ratio of MBC for methicillin-susceptible Staphylococcus aureus ATCC 25923 to MIC for methicillin-susceptible Staphylococcus aureus ATCC 25923; type: functional
In short: (§1)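 MBC taken as lowest concentration giving >99.9% CFU reduction of the initial inoculum; value is MBC divided by MIC for the same strain.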

Pseudomonas aeruginosa = assay: Antimicrobial activity against Pseudomonas aeruginosa ATCC 9027 after 18 hrs by broth microdilution method; type: functional; details: ATCC 9027, 18 h
Micrococcus luteus = assay: Antimicrobial activity against Micrococcus luteus ATCC 10240 after 18 hrs by broth microdilution method; type: functional; details: ATCC 10240, 18 h
Staphylococcus aureus [2] = assay: Ratio of MBC for Staphylococcus aureus Microbank 14001 to MIC for Staphylococcus aureus Microbank 14001; type: functional; in short: as §1
Staphylococcus aureus [3] = assay: Ratio of MBC for methicillin-susceptible Staphylococcus aureus ATCC 6538 to MIC for methicillin-susceptible Staphylococcus aureus ATCC 6538; type: functional; in short: as §1
Staphylococcus aureus [4] = assay: Antimicrobial activity against methicillin-susceptible Staphylococcus aureus ATCC 6538 after 18 hrs by broth microdilution method; type: functional; details: ATCC 6538, 18 h
Staphylococcus aureus [5] = assay: Antimicrobial activity against methicillin-susceptible Staphylococcus aureus ATCC 25923 after 18 hrs by broth microdilution method; type: functional; details: ATCC 25923, 18 h
Bacillus cereus = assay: Antimicrobial activity against Bacillus cereus ATCC 10876 after 18 hrs by broth microdilution method; type: functional; details: ATCC 10876, 18 h
Escherichia coli = assay: Antimicrobial activity against Escherichia coli ATCC 25922 after 18 hrs by broth microdilution method; type: functional; details: ATCC 25922, 18 h
[6] = system: Staphylococcus epidermidis; assay: Antimicrobial activity against Staphylococcus epidermidis ATCC 12228 after 18 hrs by broth microdilution method; type: functional; details: ATCC 12228, 18 h
Klebsiella pneumoniae = assay: Antimicrobial activity against Klebsiella pneumoniae ATCC 13883 after 18 hrs by broth microdilution method; type: functional; details: ATCC 13883, 18 h
Staphylococcus aureus [7] = assay: Antimicrobial activity against Staphylococcus aureus Microbank 14001 after 18 hrs by broth microdilution method; type: functional; details: Microbank 14001, 18 h
HEK293 = assay: Cytotoxicity against HEK293 cells after 72 hrs by MTT assay; type: cell-based; details: Homo sapiens, HEK293, 48 h; in the assay text read “48 hrs” for “72 hrs”
In short: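 HEK-293 (ATCC CRL-1573) in MEM with 10% FBS plus penicillin/streptomycin, seeded 3 x 10^5 cells/well, 24 h at 37 °C, 5% CO2. Treated with compounds diluted from 50 mg/mL DMSO stock into medium with 2% FBS for 48 h. Viability by MTT formazan readout; EC50 relative to control cells, mean ± SD of three independent experiments.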

MIC (Bacillus subtilis)	MIC (Proteus mirabilis)	MIC (Pseudomonas aeruginosa)	MIC (Micrococcus luteus)	MIC (Staphylococcus aureus [4])	MIC (Staphylococcus aureus [5])	MIC (Bacillus cereus)	MIC (Escherichia coli)	MIC [6]	MIC (Klebsiella pneumoniae)	MIC (Staphylococcus aureus [7])	SMILES	Ratio (Staphylococcus aureus [1])	Ratio (Staphylococcus aureus [2])	Ratio (Staphylococcus aureus [3])	pEC50 (HEK293)
0.39 µM (≈ 0.239 µg/mL)	0.024 µM (≈ 0.0147 µg/mL)	0.39 µM (≈ 0.239 µg/mL)	1.59 µM (≈ 0.974 µg/mL)	0.39 µM (≈ 0.239 µg/mL)	0.8 µM (≈ 0.49 µg/mL)	0.098 µM (≈ 0.06 µg/mL)	0.012 µM (≈ 0.00735 µg/mL)	0.098 µM (≈ 0.06 µg/mL)	0.049 µM (≈ 0.03 µg/mL)	0.19 µM (≈ 0.116 µg/mL)	O=C(O)c1cn(C2CC2)c2cc(N3CCN(Cn4nc(-c5ccccc5O)n(-c5ccccc5)c4=S)CC3)c(F)cc2c1=O	<=4	<=4	<=4	
0.18 µM (≈ 0.119 µg/mL)	0.023 µM (≈ 0.0152 µg/mL)	0.36 µM (≈ 0.238 µg/mL)	2.95 µM (≈ 1.95 µg/mL)	1.48 µM (≈ 0.979 µg/mL)	1.48 µM (≈ 0.979 µg/mL)	0.18 µM (≈ 0.119 µg/mL)	0.023 µM (≈ 0.0152 µg/mL)	0.18 µM (≈ 0.119 µg/mL)	0.18 µM (≈ 0.119 µg/mL)	1.48 µM (≈ 0.979 µg/mL)	O=C(O)c1cn(C2CC2)c2cc(N3CCN(Cn4nc(-c5cccc(O)c5)n(Cc5ccc(Cl)cc5)c4=S)CC3)c(F)cc2c1=O	<=4	<=4	<=4	
0.048 µM (≈ 0.0301 µg/mL)	0.024 µM (≈ 0.015 µg/mL)	0.096 µM (≈ 0.0602 µg/mL)	1.56 µM (≈ 0.978 µg/mL)	0.19 µM (≈ 0.119 µg/mL)	0.38 µM (≈ 0.238 µg/mL)	0.19 µM (≈ 0.119 µg/mL)	0.006 µM (≈ 0.00376 µg/mL)	0.38 µM (≈ 0.238 µg/mL)	0.096 µM (≈ 0.0602 µg/mL)	0.38 µM (≈ 0.238 µg/mL)	O=C(O)c1cn(C2CC2)c2cc(N3CCN(Cn4nc(-c5ccccc5O)n(Cc5ccccc5)c4=S)CC3)c(F)cc2c1=O	<=4	<=4	<=4	4.16
0.045 µM (≈ 0.0298 µg/mL)	0.046 µM (≈ 0.0304 µg/mL)	0.36 µM (≈ 0.238 µg/mL)	1.48 µM (≈ 0.979 µg/mL)	0.18 µM (≈ 0.119 µg/mL)	0.74 µM (≈ 0.489 µg/mL)	0.091 µM (≈ 0.0602 µg/mL)	0.023 µM (≈ 0.0152 µg/mL)	0.091 µM (≈ 0.0602 µg/mL)	0.023 µM (≈ 0.0152 µg/mL)	0.36 µM (≈ 0.238 µg/mL)	O=C(O)c1cn(C2CC2)c2cc(N3CCN(Cn4nc(-c5ccccc5O)n(Cc5ccc(Cl)cc5)c4=S)CC3)c(F)cc2c1=O	<=4	<=4	<=4	
0.095 µM (≈ 0.0599 µg/mL)	0.024 µM (≈ 0.0151 µg/mL)	0.38 µM (≈ 0.24 µg/mL)	1.55 µM (≈ 0.978 µg/mL)	0.38 µM (≈ 0.24 µg/mL)	0.76 µM (≈ 0.479 µg/mL)	0.19 µM (≈ 0.12 µg/mL)	0.012 µM (≈ 0.00757 µg/mL)	0.19 µM (≈ 0.12 µg/mL)	0.048 µM (≈ 0.0303 µg/mL)	0.38 µM (≈ 0.24 µg/mL)	O=C(O)c1cn(C2CC2)c2cc(N3CCN(Cn4nc(-c5cccc(O)c5)n(-c5ccc(F)cc5)c4=S)CC3)c(F)cc2c1=O	<=4	<=4	<=4	
0.048 µM (≈ 0.0301 µg/mL)	0.012 µM (≈ 0.00752 µg/mL)	0.19 µM (≈ 0.119 µg/mL)	1.56 µM (≈ 0.978 µg/mL)	0.19 µM (≈ 0.119 µg/mL)	0.38 µM (≈ 0.238 µg/mL)	0.096 µM (≈ 0.0602 µg/mL)	0.006 µM (≈ 0.00376 µg/mL)	0.096 µM (≈ 0.0602 µg/mL)	0.048 µM (≈ 0.0301 µg/mL)	0.19 µM (≈ 0.119 µg/mL)	O=C(O)c1cn(C2CC2)c2cc(N3CCN(Cn4nc(-c5cccc(O)c5)n(Cc5ccccc5)c4=S)CC3)c(F)cc2c1=O	<=4	<=4	<=4	
0.37 µM (≈ 0.238 µg/mL)	0.047 µM (≈ 0.0302 µg/mL)	0.19 µM (≈ 0.122 µg/mL)	1.52 µM (≈ 0.977 µg/mL)	0.37 µM (≈ 0.238 µg/mL)	0.74 µM (≈ 0.476 µg/mL)	0.19 µM (≈ 0.122 µg/mL)	0.006 µM (≈ 0.00386 µg/mL)	0.19 µM (≈ 0.122 µg/mL)	0.093 µM (≈ 0.0598 µg/mL)	0.093 µM (≈ 0.0598 µg/mL)	COc1ccc(-n2c(-c3cccc(O)c3)nn(CN3CCN(c4cc5c(cc4F)c(=O)c(C(=O)O)cn5C4CC4)CC3)c2=S)cc1	<=4	<=4	<=4	3.94
0.093 µM (≈ 0.0602 µg/mL)	0.024 µM (≈ 0.0155 µg/mL)	0.37 µM (≈ 0.239 µg/mL)	1.51 µM (≈ 0.977 µg/mL)	0.37 µM (≈ 0.239 µg/mL)	0.76 µM (≈ 0.492 µg/mL)	0.18 µM (≈ 0.116 µg/mL)	0.012 µM (≈ 0.00777 µg/mL)	0.093 µM (≈ 0.0602 µg/mL)	0.046 µM (≈ 0.0298 µg/mL)	0.37 µM (≈ 0.239 µg/mL)	O=C(O)c1cn(C2CC2)c2cc(N3CCN(Cn4nc(-c5cccc(O)c5)n(-c5ccc(Cl)cc5)c4=S)CC3)c(F)cc2c1=O	<=4	<=4	<=4	
